Measured values: paper PMC4463842 (Molecular Medicine Reports, 2015)

Legend:
[1] = molecular target: peptide-HLA-A*0201 complex (Homo sapiens, UniProt P04439, D140Y/D185E/D98H/E176V/E277Q/G131W/G231S/I119V/I121R/I166T/I218V/L300P/L318F/N151K/N90K/P208A/P217A/Q86G/Q94H/R138H/R169H/T345S); assay: BFA decay assay; assay type: binding; conditions: T2 cells loaded with 100 µM peptide, 37°C, time required for 50% reduction of the MFI value recorded at time 0
[2] = test system: MCF-7 cells (HLA-A*0201+, EPS8+); assay: LDH release cytotoxicity assay of peptide-specific CTLs; assay type: cell-based, human; conditions: effector to target cell ratio 100:1, CTLs induced with peptide 10 µg/ml
Outline: (§1)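 Effectors were CTLs from donor PBMCs after three rounds of peptide stimulation over 3 weeks. Targets were plated at 5,000/well at E:T 100:1, spun 250 × g 4 min, then co-cultured 4–6 h at 37°C, 5% CO2, in phenol red-free medium with 5% FBS. Supernatant LDH gave %cytotoxicity = (experimental − effector spontaneous − target spontaneous)/(target maximum − target spontaneous) ×100. Triplicate wells, three repeats.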

[3] = test system: T2 cells pulsed with corresponding peptides; assay: as above; assay type: cell-based, human; conditions: effector to target cell ratio 100:1
Outline: as §1

DC50 [1] | Sequence | average lysis rate of MCF-7 cells ([2]; donor 1) | average lysis rate of MCF-7 cells ([2]; donor 2) | lysis rate of T2 cells loaded with the corresponding peptide ([3]; donor 1) | lysis rate of T2 cells loaded with the corresponding peptide ([3]; donor 2)
>8 h | FLFTPLNMV [Peptide 360] |  |  |  | 
6 to 8 h | ILDDIEFFI [Peptide 276] |  |  |  | 
>8 h | QLAESVANV [Peptide 455] |  |  |  | 
 | KLLDAKGKV [Peptide 92] | 51.28±1.54% | 54.22±3.01% | 45.41±4.16% | 35.23±1.50%
